Shown are actives, neighbours in structure and some others; about 3.9% of the full set was active somewhere.
STAT3 act: STAT3 signaling activation. U3A cells, IL-6 STAT3-luciferase reporter, luminescence; 100% = signal with IL-6 EC80 alone. activation (% of control), % at 5.6 µM. hit rate 0.91% among 190,000;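 active means activation above the screen-wide mean of compound activation plus 3 SD, cut at about 130% in these data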;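 further: 0% = background luminescence of wells with medium and substrate only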
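Detection: reporter luminescence signal / Assay system: STAT1-lacking human U3A cells, STAT3 luciferase reporter / Incubation: compound pre-incubation 1 h before IL-6, then 6 h stimulation at 37 °C / Control set: IL-6-only high control / Read-out: % activation relative to IL-6 control / Probe or stimulus: Interleukin-6, 33 ng/mL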
APP 5'UTR act: activates APP 5'UTR luciferase reporter; hit rate 1% among 190,000; activation, % at 2 µM; AID 1276; SH-SY5Y APP 5'UTR luciferase reporter, luminescence; zero percent = DMSO vehicle wells;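 active means activation above a set limit, based on mean plus 3 SD of controls, cut at about 140% in these data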
STAT1 inh: inhibitors of IFN-gamma induced STAT1 signaling | NIH 3T3 STAT1-luciferase reporter, luminescence | inhibition, % at 5.5 µM | hit rate 0.35% among 200,000 | AID 920;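 active means inhibition above a set limit, the mean inhibition across all tested compounds plus 3 SD, cut at about 34% in these data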;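 further: 0% = IFN-gamma with DMSO and 100% = IFN-gamma with 300 µM nifuroxazide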
STAT1 act: increases IFN-gamma driven STAT1 reporter signal. NIH 3T3 STAT1-luciferase reporter, luminescence; 100% = IFN-gamma alone, no compound. activation (% of control), % at 5.5 µM. hit rate 2.6% among 200,000;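 active means activation above the screen-wide mean activation plus 3 SD, cut at about 130% in these data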;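 further: raw ratio to IFN-gamma control signal so 100% means no change and 0% no light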
NF-kB neuron act: raises NF-kB expression in human neuronal cells | NF-kB reporter expression; stronger effect = higher value | fold change at 12.5 µM | hit rate 1.6% among 190,000 | AID 1239; in the data active means fold change above about 3.3
Pf gamet viab: inhibitors of late stage P. falciparum gametocyte viability | P. falciparum stage V gametocytes, ATP luminescence, 24 h | inhibition, % at 10.9 µM | hit rate 0.065% among 150,000 | AID 743093;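 active means inhibition above the mean plus 3 SD of compounds within the control limits, set per campaign, cut at about 38% in these data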;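 further: 0% = DMSO wells and 100% = medium only without gametocytes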
* = called active by the depositor; x = not tested or not shown.

SMILES	STAT3 act	APP 5'UTR act	STAT1 inh	STAT1 act	NF-kB neuron act	Pf gamet viab
CC(=O)N/N=C(\C)C1COc2ccccc2O1 (stereo not given)	x	x	x	x	x	-4
Nc1nccc(-c2ccc(-n3cnc4ccccc43)cc2)n1	133*	13	1	99	0.75	1
CC(/C=N/NC(=O)c1ccccc1C)=C\c1ccccc1	x	x	x	x	x	-1
COc1ccc(C=O)cc1Cn1ccnc1C	97	9	-3	101	0.99	13
CCOCC(=O)Nc1nc2ccc(C)cc2s1	77	96	-26	124	3.4*	1
S=C(NCCc1ccccc1)NC1CCCCCC1	110	78	-41	137*	3.2	-2
Fc1ccccc1CSCc1nc2ccccc2[nH]1	118	18	-34	131*	2.3	-8
CC1(C(=O)Nc2c(F)c(F)c(F)c(F)c2F)CC1(Br)Br (stereo not given)	x	x	x	x	x	-2
C/C(=C\C(=O)c1ccc(C)cc1)Nc1cccc(O)c1	80	157*	-1	101	1.4	x
CCC(COC)NC(=O)CCc1nnc(Cc2cccc(C(F)(F)F)c2)o1 (stereo not given)	95	22	-17	114	1.9	-44
Cc1nn(-c2ccccc2)c(Cl)c1/C=N/NC(=O)c1ccc(NS(=O)(=O)c2cccs2)cc1	113	37	-44	137*	2.2	x
CCCn1cc(NC(=O)c2cc(-c3ccccc3)on2)cn1	103	0	-32	130*	3.6*	10
Cc1noc(C)c1C(=O)Nc1sc(C)c(-c2ccccc2)c1C#N	98	-5	2	100	0.48	10
O=c1[nH]c2ccccc2nc1CCc1ccccc1	92	15	-52	145*	1.1	-17
O=C(Nc1nc2ccccc2[nH]1)c1cc2ccccc2o1	80	263*	-22	121	5.5*	1
Oc1ccc(-c2csc(-c3c[nH]c4ccccc34)n2)c(O)c1	158*	107	-49	144*	4.2*	-15
CCCCN1C(=O)C(O)=C(C(C)=O)C1c1ccccc1[N+](=O)[O-] (stereo not given)	103	15	6	93	1.1	-18
COCCNC(=O)Cn1nc(-c2ccccc2C)ccc1=O	x	x	x	x	x	0
O=C(CCCc1ccccc1)Nc1cccc(C(=O)O)c1	40	13	71*	33	2.9	-19
c1ccc(-c2noc(CC3CCCCC3)n2)nc1	91	133	-38	133*	3	10
Cc1cccc(N/C=C/C(=O)c2cccs2)c1C	77	212*	-31	128	4.1*	x
CC(C)(C)OC(=O)N1CCC(NC(=O)c2nc[nH]c2C(=O)N2CCN(c3ccccc3)CC2)CC1	x	x	x	x	x	-10
Cc1c(C(=O)NC2=NCCS2)oc2ccccc12	90	106	-40	137*	7.6*	x
Cc1ccc2nc(NC(=O)CCn3c(=O)sc4ccccc43)sc2c1	107	-7	5	95	1.1	x
Cc1nn(C)cc1C(=O)Nc1cc(Oc2ccc(Cl)cc2)cc([N+](=O)[O-])c1	106	-2	5	95	1	x
SMILES	STAT3 act	APP 5'UTR act	STAT1 inh	STAT1 act	NF-kB neuron act	Pf gamet viab
O=C(Nc1ccccc1)c1ccc(NCCc2ccccc2)c([N+](=O)[O-])c1	88	37	2	98	1.4	17
Cc1nc2ccc(NC(=O)c3ccc(Cl)s3)cc2s1	102	111	-51	146*	2.2	x
C=CCN=c1scc(-c2ccc(F)cc2)n1/N=C/c1ccccn1	100	47	-22	120	3.3*	15
COc1ccc(-n2ncc3c(NCCCN4CCOCC4)ncnc32)cc1	108	85	-38	135*	0.74	x
O=C(Cc1cccs1)Nc1nc2c(ccc3ccccc32)s1	159*	12	-2	102	1.2	x
CN(C)c1ncccc1-c1nc2ccccc2s1	104	7	1	99	1	x
Cc1csc(=Nc2ccccc2)n1C	102	2	-4	104	1.6	-25
FC(F)(F)c1ccccc1-n1c(-c2ccco2)n[nH]c1=S	x	x	x	x	x	-18
Cc1ccc2c(CN3CCC(C)CC3)cc(=O)oc2c1	113	78	-41	138*	4.1*	x
COC(=O)C1C(=O)c2c([nH]c(C(=O)OC3CCCC3C)c2C)CC1C (stereo not given)	120	157*	-40	138*	3	x
COc1ccc(OCC(O)CNC(=O)c2sccc2Cl)cc1 (stereo not given)	x	x	x	x	x	-6
O=C(Oc1ccc2ccccc2c1Br)N1CCCCCC1	100	172*	-38	135*	2.4	5
CC1C/C(=C/c2ccco2)C(=O)/C(=C/c2ccco2)C1 (stereo not given)	102	-1	5	98	1.5	x
O=S(=O)(c1ccccc1)N1CCN(c2cc(-c3ccccc3)nc3ncnn23)CC1	93	-4	32	72	0.6	-3
O=C(c1ccccc1)c1nn(-c2ccc(Cl)cc2)c(=O)cc1C(F)(F)F	134*	6	-16	114	2.1	-15
COc1ccc(C(=O)Nc2ccc(C(F)(F)F)n(C)c2=O)cc1	97	56	-18	116	2.5	x
O=C(/C=C/c1ccccc1Cl)Nc1ccc2c(c1)C(=O)NC2=O	96	-2	1	99	0.99	x
COc1ccc(C2Nc3ccccc3C(=O)N2c2ccc(C)cc2)cc1COc1ccccn1 (stereo not given)	113	120	-35	131*	2	x
Oc1c(Br)cc(C=Nc2ccc3nc(-c4ccccc4)[nH]c3c2)c(O)c1Br	102	70	-37	133*	0.83	-6
CCN1CCN(S(=O)(=O)c2ccc(C(C)(C)C)cc2)CC1	x	x	x	x	x	2
CC(C)(C)CC(=O)NCCc1csc(-c2ccccc2)n1	x	x	x	x	x	-34
COc1ccc(-c2ocnc2C(=O)N2CCN(C(c3ccccc3)c3ccccc3)CC2)cc1	102	6	5	94	1.1	-18
CC(C)N1CCC2(CC1)N=C(c1ccc3c(c1)OCO3)CC(c1cc(Cl)ccc1O)N2 (stereo not given)	102	53	15	86	4.7*	6
[O-]/C(=C(\C(=S)Nc1ccc(SC(F)F)cc1)[n+]1ccccc1)c1ccc(Cl)cc1Cl	88	3	1	98	4.7*	3
Cc1ccc(NN2C(=O)C=C(c3ccccc3)C2=O)cc1	105	-11	-3	103	1.5	13
Cc1nn(-c2nc3ccccc3[nH]2)c(N)c1-c1ccc(Cl)cc1	109	106	-16	114	1.9	x
CC(=O)c1oc2ccccc2c1N	104	0	0	100	1.5	-22
Cc1ccc(O)c(C(CC(=O)NC2CCCCC2)c2ccccc2)c1 (stereo not given)	100	13	6	93	1.1	2
O=C(Nc1ccc2cn[nH]c2c1)c1ccccc1F	95	82	-50	147*	1	x
CC(=O)Nc1cccc(-c2nc3ccccc3c(=O)o2)c1	91	-7	5	95	1.3	x
